Screening results as filed in PubChem.
An excerpt weighted towards active compounds, which were near 3.5% of everything screened.
MrgX1 agonist = activates human MrgX1 receptor signaling; Q96LB2; MrgX1-HEK293 cells, Fluo-4 calcium fluorescence, agonist mode; stronger effect = higher value; B-score at 10 µM; 310,000 tested, 0.44% active;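 active = calcium response B-score plate-corrected fluorescence ratio at least 3 library SD, with starting fluorescence B-score inside 5 SD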
Target sequence (Q96LB2 whole entry, looked up): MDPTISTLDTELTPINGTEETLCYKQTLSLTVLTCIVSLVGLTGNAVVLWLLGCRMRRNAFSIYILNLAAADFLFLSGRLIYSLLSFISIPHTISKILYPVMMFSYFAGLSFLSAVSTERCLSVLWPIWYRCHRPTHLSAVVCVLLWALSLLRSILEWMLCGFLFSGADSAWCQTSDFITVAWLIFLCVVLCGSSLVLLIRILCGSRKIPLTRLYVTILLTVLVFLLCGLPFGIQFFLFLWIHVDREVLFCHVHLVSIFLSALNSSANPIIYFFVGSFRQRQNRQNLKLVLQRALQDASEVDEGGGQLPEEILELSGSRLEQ
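System – MrgX1-expressing HEK293 cells · Incubation – cells plated overnight, dye loaded 0.5 h 37 °C, 0.5 h room temperature · Technique – kinetic Fluo-4 NW fluorescence of intracellular calcium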
RGS4 block = human RGS4 inhibition. P49798. HEK293 M3R/RGS4 inducible, Fluo-4 calcium flux; stronger effect = higher value; triggered by carbachol at its EC20. B-score at 10 µM. 310,000 tested, 0.45% active;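 active = B-score, a plate-corrected calcium signal, over three deviations above library mean, with baseline fluorescence within five deviations of library mean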;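 note: RGS4 expression induced by doxycycline in cells with stable M3 receptor; B-score is computed from the integrated fluorescence ratio over baseline after carbachol; higher B-score means a larger calcium signal and so more RGS4 inhibition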
Target sequence (P49798 whole entry, looked up): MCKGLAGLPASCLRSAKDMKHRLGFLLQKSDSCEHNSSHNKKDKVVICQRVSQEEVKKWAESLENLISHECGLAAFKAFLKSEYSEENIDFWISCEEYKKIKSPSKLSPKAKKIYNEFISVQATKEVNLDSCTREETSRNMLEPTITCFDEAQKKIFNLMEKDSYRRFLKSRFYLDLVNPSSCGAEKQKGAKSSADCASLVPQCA
RGS4 act = RGS4 potentiation or activation; HEK293 M3R/inducible RGS4, carbachol calcium flux Fluo4; stronger effect = lower value; B-score at 10 µM; 310,000 tested, 0.92% active; AID 463111;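 active = B-score of the integrated calcium signal more than 4 SD below the library mean, with starting fluorescence not abnormally high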;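 note: negative B-score means reduced calcium response which marks RGS4 activation or potentiation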
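System – HEK293 FlpIn-TREx cells, stable M3R, doxycycline-inducible RGS4 · Reagent – ECmax carbachol challenge · Times – compound preincubation 20 min at room temperature before agonist · Technique – Fluo4 fluorescence kinetic imaging of calcium · Measure – B score of integrated Fluo4 ratio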
MrgX1 antag = blocks BAM8-22 activation of human MrgX1 receptor. Q96LB2. MRGX1-HEK293 calcium flux, Fluo-4, BAM8-22 antagonism; stronger effect = lower value. B-score at 10 µM. 310,000 tested, 1.3% active;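 active = calcium-response B-score plate-corrected more than 3 library SD below zero, starting fluorescence within 5 deviations, no agonist response on first addition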;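 note: peak minus trough fluorescence over baseline after final BAM8-22 challenge near maximal dose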
MrgX1 PAM = allosterically activates human MrgX1 receptor signaling | MrgX1-HEK293, Fluo-4 calcium flux, FDSS; stronger effect = higher value | Q96LB2 | B-score at 10 µM | 310,000 tested, 0.63% active;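 active = plate-corrected calcium response at least 3 library SD above typical, normal starting fluorescence, not activating the receptor alone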;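 note: compound read alongside a low EC10 to EC30 dose of BAM8-22 agonist; peak minus trough fluorescence over baseline measured at the second addition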
* marks the source's active call; other numbers are inactive results; i = inactive; · = not tested or not shown.

SMILES	MrgX1 agonist	RGS4 block	RGS4 act	MrgX1 antag	MrgX1 PAM
COc1cc(/C=C2/C(=N)N3N=C(CC(=O)N4CCOCC4)SC3=NC2=O)ccc1OCc1ccccc1F	i	i	i	i	17*
CCCCCNCC(=O)Nc1cccc(C(=O)Nc2cccc(C(F)(F)F)c2)c1	i	i	i	-7*	i
COc1cc(OC)c(OC)cc1CNCCNC(=O)c1ccco1	i	i	i	i	i
O=C(CSc1ncn[nH]1)Nc1ccc(S(=O)(=O)Nc2ncccn2)cc1	i	i	i	i	i
O=[N+]([O-])c1ccc2oc(C(O)c3cccc(Cl)c3)cc2c1 (centres undefined)	i	i	i	i	8.5*
CCCNC(=O)CCCN1C(=O)c2ccccc2Sc2ncccc21	i	i	i	i	i
CC(=O)c1cccc(Oc2cc(NN3CCCCC3)c([N+](=O)[O-])cc2[N+](=O)[O-])c1	i	i	-7.3*	i	i
O=C(COc1ccc(Cl)cc1Cl)Nc1ccc(CN2CCCCC2)cc1	i	i	-7.1*	i	i
COc1cccc(C(=O)NCC2(c3ccccc3)CCCC2)c1	i	i	i	i	i
O=C1CC(NCc2ccncc2)C(=O)N1c1ccc(Cl)cc1 (centres undefined)	i	i	i	i	i
CCOc1ccc2nc3cc(NCc4ccc(OC)cc4)ccc3c(N)c2c1	i	i	-7.6*	i	i
CCCCCCN(C(=O)CCCCCN1C(=O)NC(c2ccc(-c3ccccc3)cc2)C(C(=O)OCc2ccccc2)=C1C)C(C)C(=O)NCCCC (centres undefined)	i	i	i	-4.6*	i
COc1ccc(-c2csc(NC(=O)CSCC(=O)Nc3cc(C)on3)n2)cc1OC	29*	i	i	i	i
COc1ccc(O)c(C(=O)c2cnc3c(c2)c(C)nn3CCO)c1	i	i	i	i	i
O=C(CCCO)c1ccc2c(c1)OCCO2	i	i	i	i	i
Cc1occc1C(=O)Nc1nnc(-c2cccs2)s1	i	i	i	i	i
O=C1CCc2ccccc2N1	i	i	i	i	i
COc1ccc(-n2nnnc2CNC(=O)C(=O)c2c(C)[nH]c3ccccc23)cc1	i	i	i	i	i
CN(C)/C=C(\C#N)c1nc2ccccc2[nH]1	i	i	i	i	i
COc1ccc(CNS(=O)(=O)CCNC(=O)c2ccc(OC)cc2)cc1	i	i	i	-4.9*	i
Cc1cc(C)c[n+](-c2[nH]c(=O)sc2/C=N/N=C(\[O-])c2cccnc2)c1	i	i	i	i	i
Cn1/c(=N/N=C/c2ccc(N3CCOCC3)cc2)sc2ccccc21	i	i	i	i	i
CCOC(=O)c1cnc2c(C(=O)OC)cccc2c1NCc1cccnc1	i	i	-7*	i	i
Cc1cccn2c(=O)c(C(=O)NC3CC(C)CC(C)(C)C3)c(O)nc12 (centres undefined)	i	i	-7.2*	i	i
O=[N+]([O-])c1cccc(S(=O)(=O)N2CCN(c3ccccn3)CC2)c1	i	i	i	i	i
SMILES	MrgX1 agonist	RGS4 block	RGS4 act	MrgX1 antag	MrgX1 PAM
C=CS(=O)(=O)c1sc(Cl)c(N2CCOCC2)c1[N+](=O)[O-]	·	i	-11*	·	·
O=C1NCC(c2ccccc2)C1C(=O)N/N=C\c1ccc(-c2cccc(Cl)c2Cl)o1 (centres undefined)	i	i	i	i	i
COc1cc(/C=C2\C(=N)N3N=CSC3=NC2=O)ccc1OS(=O)(=O)c1ccccc1[N+](=O)[O-]	39*	i	i	i	i
Cc1c(CCC(=O)N[C@@H](CC(C)C)C(=O)O)c(=O)oc2cc3oc4c(c3cc12)CCCC4	i	i	i	i	14*
Cc1nc(NCCc2ccc(F)cc2)c(C#N)c(C)c1[N+](=O)[O-]	38*	i	i	i	i
COc1ccc(N2C(=O)CC(Sc3nc4ccccc4s3)C2=O)cc1 (centres undefined)	i	i	i	i	i
C=CCn1c(C)cc(C(=O)Cn2ncc(Cl)c(Cl)c2=O)c1C	i	i	i	i	i
Cc1cc(=O)oc(C)c1C(=O)n1nc(C)c2c1C[C@@H]1[C@H]2C1(C)C	i	i	i	i	i
CCNc1ccc(C2(O)C(=O)c3ccccc3C2=O)cc1	i	i	i	i	i
c1ccc(SSc2ccccn2)nc1	32*	i	i	i	i
O=C(CSc1ccccn1)Nc1nonc1[N+](=O)[O-]	38*	i	i	i	i
Cc1ccccc1Nc1cc2ccccc2c(=O)[nH]1	i	i	i	i	i
Cc1ccc[n+](CC(=O)c2cc3ccccc3oc2=O)c1	i	i	-9.9*	i	i
CC1(C)C2CCC(C2)C1(C)NC(=O)CNCC1CCCCC1 (centres undefined)	i	i	i	i	i
C/C(CCN1CCc2nc(-c3ccccc3)c(-c3ccccc3)cc2C1)=N\O[C@@H](C)c1cn([C@H](CO)Cc2ccccc2)nn1	i	i	-8.9*	i	i
COc1ccc(NC(=O)COC(=O)c2ccc(OCc3ccccc3Cl)c(OC)c2)c(OC)c1	i	i	i	-6*	i
CCCCN(CC)CCCNC(=O)c1cc2c(=O)n(C)c3ccccc3c2n1C	i	i	i	-5.5*	i
O=C(CCc1nnc(CCCc2ccccc2)o1)NCC(F)(F)F	i	i	i	i	i
COC(=O)c1ccccc1CON1C(=O)C(C)(C)N(OCc2ccccc2C(=O)OC)C(=O)C1(C)C	i	i	i	-8.1*	i
CCN(CC)S(=O)(=O)c1ccc2[nH]c(=O)c3ccccc3c2c1	i	i	i	i	i
COc1ccccc1C(=O)COC(=O)c1ccccc1OCC(=O)Nc1ccc(SC(F)F)cc1	i	i	-7.8*	i	i
COc1cc(/C=N/NC(=O)c2ccccn2)ccc1OC(=O)c1ccccc1Br	i	i	-8.1*	i	i
CCNC(=O)C(=O)c1c(-c2ccccc2)[nH]c2ccccc12	i	i	i	i	i
COc1cc(/C=N\Nc2nc3ccccc3o2)cc(OC)c1OC	i	i	i	-6.6*	i
